Structures can show the parent of a compound that is named as a salt.
Key:
BALB/3T3 [1] = assay: Selectivity ratio of IC50 for mouse BALB/3T3 cells to IC50 for human HCT116 cells
MV4-11 = assay: Antiproliferative activity against human MV4-11 cells after 72 hrs by MTT assay; assay type: functional, cell-based; settings: MV4-11, 72 h
Summary of the method: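 Leukemia cells cultured in RPMI 1640 at 37 °C, 5% CO2. Plated at 1 × 10⁴ cells/well 24 h ahead, then 72 h with compound at 0.001–10 µg/mL. MTT (stock 5 mg/mL) added, formazan dissolved with a DMF/SDS lysing mixture for 24 h, OD read at 570 nm. IC50 vs untreated control; triplicates, 3–5 repeats.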

BALB/3T3 [2] = assay: Antiproliferative activity against mouse BALB/3T3 cells after 72 hrs by SRB assay; assay type: cell-based; settings: BALB/3T3, 72 h
Summary of the method: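 Mouse fibroblasts kept in Dulbecco's medium with 2 mM L-glutamine, 1.0 mM sodium pyruvate and 10% FBS at 37 °C, 5% CO2. Seeded at 1 × 10⁴ cells/well a day before dosing, then 72 h exposure to 0.001–10 µg/mL. SRB staining after TCA fixation, Tris extraction, OD 540 nm. IC50 relative to untreated cells; triplicate wells, 3–5 independent runs.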

HCT-116 = assay: Antiproliferative activity against human HCT116 cells after 72 hrs by SRB assay; assay type: functional, cell-based; settings: HCT-116, 72 h
Summary of the method: (§1)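 Cells grown in RPMI 1640+OptiMEM (50:50) with 2 mM L-glutamine and 5% FBS at 37 °C, 5% CO2. Plated at 1 × 10⁴ cells/well 24 h before treatment, then exposed 72 h to 0.001–10 µg/mL compound (from 1 mg/mL stock in DMSO/medium). TCA-fixed, stained with 0.4% SRB in 1% acetic acid, dye extracted with 10 mM Tris, read at 540 nm. IC50 vs untreated control; triplicates, 3–5 experiments.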

A549 [3] = assay: Selectivity ratio of IC50 for human A549 cells to IC50 for human HCT116 cells; assay type: functional
A549 [4] = assay: Antiproliferative activity against human A549 cells after 72 hrs by SRB assay; assay type: functional, cell-based; settings: A549, 72 h; summary of the method: as §1
BALB/3T3 [5] = assay: Selectivity ratio of IC50 for mouse BALB/3T3 cells to IC50 for human A549 cells
Nucleic Acid = assay: Binding affinity to salmon fish sperm DNA assessed as hypochromic effect by UV-Vis absorption spectroscopic analysis at pH 7; assay type: nucleic-acid assay; settings: Salmonidae
Summary of the method: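 UV–vis absorption titration in pH 7.0 phosphate buffer with 2.5% DMSO at 20 °C, 1 cm quartz cuvette. Compound held at 50 µmol/L with DNA added from 0 to 1.0 µmol/L. Binding assessed from absorbance change using a 1/ΔA versus 1/[DNA] plot.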

SMILES	IC50 (MV4-11) [nM]	IC50 (HCT-116) [nM]	IC50 (A549 [4]) [nM]	K (Nucleic Acid) [×10⁵ L/mol]	Ratio IC50 (BALB/3T3 [1])	IC50 (BALB/3T3 [2]) [nM]	Ratio IC50 (A549 [3])	Ratio IC50 (BALB/3T3 [5])
CN(C)CCNc1c2cc(Cl)ccc2nc2c1c1ccccc1n2C	2830							
Cn1c2ccccc2c2c(NCCCCN)c3cc(Cl)ccc3nc21	669	5500	6090			9010		
Cn1c2nc3ccccc3c-2c(NCCCN)c2ccccc21	66	302	205		3	884		3
Cn1c2nc3ccccc3c-2c(NCCCO)c2ccccc21	170	714	973			635		
CCN(CC)CCCC(C)Nc1c2c3ccccc3nc-2n(C)c2ccccc12 (configuration not stated)	721							
Cn1c2ccccc2c2c(NCCc3c[nH]c4ccccc34)c3cc(Cl)ccc3nc21	18800							
CCN(CC)CCCC(C)Nc1c2c3ccccc3nc-2n(C)c2ccc(Br)cc12 (configuration not stated)	578							
CCN(CC)CCCC(C)Nc1c2cc(Cl)ccc2nc2c1c1ccccc1n2C (configuration not stated)	5250							
Cn1c2ccccc2c2c(NCCN)c3cc(Cl)ccc3nc21	456	6990	8280			10400		
COc1cccc2c1C(=O)c1c(O)c3c(c(O)c1C2=O)C[C@@](O)(C(=O)CO)C[C@@H]3O[C@H]1C[C@H](N)[C@H](O)[C@H](C)O1 [DOXORUBICIN HYDROCHLORIDE]	6	390	329			1080		
Cn1c2nc3ccccc3c-2c(NCCc2c[nH]c3ccccc23)c2ccccc21	871							
Cn1c2nc3ccccc3c-2c(NCCc2c[nH]c3ccccc23)c2cc(Cl)ccc21	447							
Cn1c2ccccc2c2c(NCCCN)c3cc(Cl)ccc3nc21	800	4490	7380	3.28		9800		
Cn1c2ccccc2c2c(NCCCO)c3cc(Cl)ccc3nc21	6210							
Cn1c2nc3ccccc3c-2c(NCCCCN)c2ccccc21	100	669	911			936		

More lines, main results first:

IC50 (MV4-11) [nM]	IC50 (HCT-116) [nM]	IC50 (A549 [4]) [nM]	K (Nucleic Acid) [×10⁵ L/mol]	SMILES	Ratio IC50 (BALB/3T3 [1])	IC50 (BALB/3T3 [2]) [nM]	Ratio IC50 (A549 [3])	Ratio IC50 (BALB/3T3 [5])
135	278	1010		COc1ccc2c(c1)c(NCCCO)c1c3ccccc3nc-1n2C	4	807	4	
773	8000	11200		CN1CCCN(c2c3cc(Cl)ccc3nc3c2c2ccccc2n3C)CC1		> 25000		
95	178	785		Cn1c2nc3ccccc3c-2c(NCCCCN)c2cc(F)ccc21	4	853	4	
680				Cn1c2nc3ccccc3c-2c(NCCCCN)c2cc(Cl)ccc21				
164	1800	1510		Cn1c2nc3ccccc3c-2c(N2CCOCC2)c2ccccc21		1610		
1210				COc1ccc2c(c1)c(Cl)c1c3ccccc3nc-1n2C				
810				Cn1c2nc3ccccc3c-2c(Cl)c2cc(Br)ccc21				
780				CCN(CC)CCCC(C)Nc1c2c3ccccc3nc-2n(C)c2ccc(Cl)cc12 (configuration not stated)				
1310				Cn1c2nc3ccccc3c-2c(Cl)c2ccccc21 [11-CHLORONEOCRYPTOLEPINE]				
132	657	674		COc1ccc2c(c1)c(NCCCCN)c1c3ccccc3nc-1n2C		1620		
703	989	1590		Cn1c2nc3ccccc3c-2c(NCCCO)c2cc(Br)ccc21		1200		
12	274	543	2.93	Cn1c2nc3ccccc3c-2c(NCCCN)c2cc(Br)ccc21	3	869		3
3440				CN1CCCN(Cc2c3c4ccccc4nc-3n(C)c3ccc(Cl)cc23)CC1				
7170				CN1CCCN(c2c3c4ccccc4nc-3n(C)c3ccccc23)CC1				
102	155	407		COc1ccc2c(c1)c(NCCCN)c1c3ccccc3nc-1n2C	3	978		3
68	195	761		Cn1c2nc3ccccc3c-2c(NCCCN)c2cc(Cl)ccc21	4	401	4	
737	1160	4540		CN1CCCN(c2c3c4ccccc4nc-3n(C)c3ccc(Br)cc23)CC1		7600		
> 25000				Cn1c2ccccc2c2c(N3CCOCC3)c3cc(Cl)ccc3nc21				
91	209	579		Cn1c2nc3ccccc3c-2c(NCCCCN)c2cc(Br)ccc21	3	742		3
3460				CN(C)CCCNCc1c2c3ccccc3nc-2n(C)c2ccc(Cl)cc12				
530				Cn1c2nc3ccccc3c-2c(NCCCO)c2cc(Cl)ccc21				
106	1750	7390		CN1CCCN(c2c3c4ccccc4nc-3n(C)c3ccc(Cl)cc23)CC1	4	6410	4	
